HCV NS3 hel inh: blocks Hepatitis C virus NS3 helicase unwinding | AID 1800 | inhibition, % at 10.9 µM | 0.56% of 290,000 active | NS3 helicase DNA unwinding, Cy5 molecular beacon fluorescence;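 active = inhibition above the mean of all tested compounds plus 3 SD, set per campaign, cut at about 35% in these data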;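 also: 0% = DMSO wells and 100% = thioflavine S control wells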
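System: HCV NS3 helicase fragment; control set: DMSO and thioflavine S; technique: Cy5 fluorescence at 0 and 60 min, beacon hairpin quenching; reagent: beacon DNA duplex substrate plus ATP; replicates: singlicate; schedule: 1 h reaction at 25 °C, ATP-initiated; medium: MOPS buffer pH 6.5 with MgCl2, DTT, Tween20, BSA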
DNA FID counter: counter-screen for HCV NS3 helicase inhibitors: DNA intercalator displacement. DNA fluorescent intercalator displacement, fluorescence. inhibition, % at 7.9 µM. 0.17% of 290,000 active; in the data active = inhibition above about 37%;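 also: 0% = vehicle and 100% = reference compound; higher means more ethidium bromide displaced from hairpin DNA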
FGF22 binding: binders of recombinant human FGF22 by thermal shift | Q9HCT0 | SYPRO orange fluorescence; percent of sucrose octasulfate shift, DMSO zero | activity (Tm shift, normalised), % at 9.99 µM | 1.5% of 340,000 active;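 active = mean Tm shift, scaled 0 neutral to 100 positive control, at about 1.3% or above, every replicate too, limit read from the data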
Target sequence (Q9HCT0 whole entry, looked up): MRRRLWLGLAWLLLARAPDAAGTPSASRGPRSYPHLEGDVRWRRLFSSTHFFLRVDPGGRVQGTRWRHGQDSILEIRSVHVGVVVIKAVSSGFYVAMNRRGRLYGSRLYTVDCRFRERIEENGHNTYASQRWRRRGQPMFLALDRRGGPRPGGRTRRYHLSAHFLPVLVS
ZTA counter: blocks Epstein-Barr virus ZTA, an EBNA-1 counter-screen | inhibition, % at 11 µM | 0.15% of 320,000 active | P03206 | ZTA-DNA binding, fluorescence polarization | AID 2234; in the data active = inhibition above about 33%
Target sequence (P03206 whole entry, looked up): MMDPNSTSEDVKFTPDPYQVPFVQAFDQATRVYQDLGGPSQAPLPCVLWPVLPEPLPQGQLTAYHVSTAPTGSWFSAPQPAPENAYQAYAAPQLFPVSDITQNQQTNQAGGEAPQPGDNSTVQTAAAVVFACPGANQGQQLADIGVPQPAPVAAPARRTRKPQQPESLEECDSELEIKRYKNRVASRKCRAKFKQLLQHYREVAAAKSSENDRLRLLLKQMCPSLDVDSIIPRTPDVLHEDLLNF
NR3A LBD binder: NR3A (human) ligand-binding domain modulation; NR3A LBD differential scanning fluorimetry, Tm shift; 0% = protein alone, 100% = glycine-bound protein; Tm shift relative to glycine control, % at 25 µM; 2.5% of 340,000 active; AID 1259313;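 active = melting temperature shift of at least 10% of the positive control shift, at one fixed dose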
EBNA-1 inhibitor: blocks EBNA-1 binding to DNA. inhibition, % at 14.8 µM. 0.34% of 300,000 active. EBNA-1 DNA binding, fluorescence polarization. AID 1950; in the data active = inhibition above about 28%
The depositor's hits bear a star. Compounds with a hit are over-represented: about 3.6% of the library has one in this group of screens.

`CC(C)CNC(=O)C1(C)CCCCCN1C(=O)c1csnn1` (stereo unspecified) gave FGF22 binding 0.
COc1cccc(/C=N/Nc2c(Cl)cncc2Cl)c1O was read as HCV NS3 hel inh -10, DNA FID counter -15, FGF22 binding 0, ZTA counter 6, NR3A LBD binder 35* and EBNA-1 inhibitor 6.
For CCOc1ccccc1C(=O)N[C@H](C(=O)OCc1cc(=O)oc2cc(C)ccc12)C(C)C the results were HCV NS3 hel inh 3, DNA FID counter -4, FGF22 binding 0, ZTA counter -4, NR3A LBD binder 15* and EBNA-1 inhibitor 2.
Screening COc1ccccc1NC(=O)N1CCCCN2[C@H](CO)[C@@H](c3ccc(-c4ccccc4)cc3)[C@@H]2C1 returned FGF22 binding 0.
For CCn1c(SCC(N)=O)nc2cc(S(=O)(=O)N3CCOCC3)ccc21 the results were HCV NS3 hel inh 13, DNA FID counter -3, FGF22 binding 0, ZTA counter -29, NR3A LBD binder 2 and EBNA-1 inhibitor 0.
`Cc1ccc(S(=O)(=O)N(C)C[C@H]2Oc3ccc(NS(=O)(=O)c4cccs4)cc3CC(=O)N([C@@H](C)CO)C[C@@H]2C)cc1` gave FGF22 binding 0.
O=C(NCc1ccc(Cl)cc1)C1CCC(=O)N(C2CCCCCC2)C1 (stereo unspecified) was read as HCV NS3 hel inh 1, DNA FID counter -32, FGF22 binding 0, ZTA counter 8, NR3A LBD binder 10* and EBNA-1 inhibitor -7.
`Cc1ccc(C(=O)OCC(=O)NCCNC(=O)COC(=O)c2ccc(C)o2)o1` gave FGF22 binding 0, ZTA counter 0, NR3A LBD binder 1 and EBNA-1 inhibitor -17.
Screening CCCC(=O)Nc1ccc2c(c1)C(=O)N(C)[C@H]1CC[C@@H](CC(=O)NCc3ccccc3)O[C@H]1CO2 returned FGF22 binding 0.
Screening COc1ccc2[nH]c(=O)c(CN(CC3CCCO3)C(=S)Nc3ccccc3)cc2c1 (stereo unspecified) returned HCV NS3 hel inh 0, DNA FID counter -2, FGF22 binding 44*, ZTA counter -5, NR3A LBD binder -1 and EBNA-1 inhibitor -20.
For Cc1noc(C)c1NC(=O)N(C)C[C@@H]1Oc2c(NS(C)(=O)=O)cccc2C(=O)N([C@H](C)CO)C[C@H]1C the results were FGF22 binding 0.
For COc1ccc(C)cc1NC(=O)CSc1nnnn1Cc1ccccc1 the results were HCV NS3 hel inh -24, DNA FID counter -17, ZTA counter 10, NR3A LBD binder 15* and EBNA-1 inhibitor 8.
`CC(C)CC#Cc1ccc2c(c1)O[C@H](CN(C)CC1CCOCC1)[C@H](C)CN([C@H](C)CO)S2(=O)=O` gave FGF22 binding 0.
For COc1ccc2c3c([nH]c2c1)[C@H](CO)N(Cc1ccccc1F)CC31CCN(C(=O)C2CCOCC2)CC1 the results were FGF22 binding 0.
O=C(OCc1ccc(Cl)cc1Cl)c1cccnc1Cl was read as HCV NS3 hel inh -1, DNA FID counter -10, ZTA counter 9, NR3A LBD binder 12* and EBNA-1 inhibitor 0.
Screening CC(C)c1cc(C(C)C)n2nc(N)nc2n1 returned HCV NS3 hel inh 6, DNA FID counter -5, ZTA counter 2, NR3A LBD binder 10* and EBNA-1 inhibitor -4.
`Cc1cccnc1NC(=O)c1ccc(S(=O)(=O)N2CCCC2)cc1` gave FGF22 binding 0.
NC(=S)n1[nH]c(-c2ccc([N+](=O)[O-])cc2)c(N=Nc2cccc(Cl)c2)c1=O was read as HCV NS3 hel inh 21, DNA FID counter -11, FGF22 binding 0 and NR3A LBD binder 25*.
Screening COc1cc(/C=N/Nc2nc(C)nc3c2cnn3-c2ccccc2)ccc1O returned HCV NS3 hel inh -6, DNA FID counter 0, FGF22 binding 0 and NR3A LBD binder 13*.
For CCOc1ccc(Br)cc1C(=O)Nc1ccc(C(=O)NCC(C)C)cc1 the results were HCV NS3 hel inh -9, DNA FID counter 0, ZTA counter -20, NR3A LBD binder 13* and EBNA-1 inhibitor 1.
For O=C(O)C1Nc2c(Cl)cc(Cl)cc2C2C=CCC12 (stereo unspecified) the results were HCV NS3 hel inh 9, DNA FID counter -7, ZTA counter 15, NR3A LBD binder -1 and EBNA-1 inhibitor 17.
`Cc1cnc(N)nc1-c1ccccc1` gave FGF22 binding 43*.
For O=C(Nc1ccc2sccc2c1)c1cccc(N2C(=O)CCC2=O)c1 the results were HCV NS3 hel inh 1, DNA FID counter -3, FGF22 binding 43*, ZTA counter 6, NR3A LBD binder 1 and EBNA-1 inhibitor 1.
CC(=O)Nc1ccc(/C=N/NC(=O)CCN2CCN(c3ccccc3)CC2)cc1 was read as HCV NS3 hel inh 0, DNA FID counter 1, FGF22 binding 0, ZTA counter -1, NR3A LBD binder 33* and EBNA-1 inhibitor -11.
`O=C(NCCc1ccccc1)Nc1ccc(Cl)cc1` gave HCV NS3 hel inh 7, DNA FID counter 2, ZTA counter -28, NR3A LBD binder 16* and EBNA-1 inhibitor 0.
`O=C(Nc1ccccc1F)N[C@@H]1CC[C@H](CCNS(=O)(=O)c2ccc(F)cc2)O[C@@H]1CO` gave FGF22 binding 0.
C/C=C/C(=O)Nc1cccc(C(F)(F)F)c1 was read as HCV NS3 hel inh 7, DNA FID counter -5, FGF22 binding 0, ZTA counter -15, NR3A LBD binder -1 and EBNA-1 inhibitor -2.
For C[C@@H]1CN([C@@H](C)CO)S(=O)(=O)c2ccc(/C=C/c3ccccc3)cc2O[C@H]1CN(C)C(=O)Nc1ccc(F)cc1 the results were FGF22 binding 1.6*.
Cc1cc(NS(=O)(=O)c2ccc(NC(=O)/C=C/c3cccc(Cl)c3)cc2)no1 was read as HCV NS3 hel inh -11, DNA FID counter -40, FGF22 binding 0, ZTA counter 7, NR3A LBD binder 16* and EBNA-1 inhibitor 3.
Screening O=C(/C=C/c1cccc(C(F)(F)F)c1)Nc1cccc(C(F)(F)F)c1 returned HCV NS3 hel inh -14, DNA FID counter 2, ZTA counter 1, NR3A LBD binder 14* and EBNA-1 inhibitor 6.
`CC(C)C#Cc1cnc2c(c1)C(=O)N([C@@H](C)CO)C[C@@H](C)[C@H](CN(C)C(=O)Nc1ccc(F)cc1)O2` gave FGF22 binding 0.
CCOc1c2ccc(C(=O)NCc3ccco3)cc2nn1CCOC was read as HCV NS3 hel inh 9, DNA FID counter -8, FGF22 binding 0, ZTA counter 0, NR3A LBD binder 1 and EBNA-1 inhibitor 6.
For COc1ccc(NS(=O)(=O)c2cc(NC(=O)CNC(=O)c3ccc(C)s3)ccc2Cl)cc1 the results were HCV NS3 hel inh 3, DNA FID counter -20, ZTA counter -10, NR3A LBD binder 5 and EBNA-1 inhibitor -6.

Screening data from PubChem.
